{"source": "ChEMBL document CHEMBL1131231", "about": "“New azole antifungals. 2. Synthesis and antifungal activity of heterocyclecarboxamide derivatives of 3-amino-2-aryl-1-azolyl-2-butanol” (1998)", "key": {"[1]": {"experiment": "The compound was tested in vitro for antifungal activity against 6 filamentous fungi.", "type": "functional", "outline": "(§1)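 Agar dilution on Kimmig's agar with 0.5% glycerol; ATCC or clinical isolates, inocula at 10⁵ cfu/mL. Drugs from 800 μg/mL stock in 50% ethanol, 2-fold serial dilutions 80 to 0.03 μg/mL in plates. Incubated 25 °C, 48 h for yeasts, 120 h for filamentous fungi. Value is geometric mean of MICs (μg/mL); >80 taken as 160, ≤0.03 as 0.03.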"}, "[2]": {"experiment": "The compound was tested in vitro for antifungal activity against 10 yeasts.", "type": "functional", "outline": "as §1"}, "Mus musculus [3]": {"tested_on": "Mus musculus", "experiment": "In vivo antifungal activity against murine candidosis model after peroral administration with 2.5 mg/kg at various time intervals. (percent protection for 100% mortality with fluconazole-treated group.)", "type": "functional", "details": "route oral", "outline": "(§2)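 Male mice, groups of 10, infected iv with 0.2 mL Candida albicans at (2–8) × 10⁷ cfu/mL. Oral suspension in 1% Tween + 0.2% carboxymethylcellulose in water, given 1, 4 and 24 h post-infection; vehicle controls and a fluconazole group at the same dose. Survival scored on days 1, 2, 3, 5, 7, 9, reported as % surviving on the day untreated, or fluconazole-treated, mortality reached 100%.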"}, "Mus musculus [4]": {"tested_on": "Mus musculus", "experiment": "In vivo antifungal activity against murine candidosis model after peroral administration with 2.5 mg/kg at various time intervals. (percent protection for 100% mortality with untreated group)", "type": "functional", "details": "route oral", "outline": "as §2"}, "[5]": {"experiment": "In vivo antifungal activity against murine candidosis model after peroral administration with 1 mg/kg for 5 days.(percent protection for 100% mortality with untreated group)", "type": "functional, Mus musculus", "details": "route oral", "outline": "(§3)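 Second murine systemic Candida albicans model. Mice, n = 10 per group, dosed orally once daily for 5 days after infection. Animals observed for 65 days, with survival rate as read-out and vehicle controls included. Reported as % protection on the day of 100% mortality in the untreated group or in the fluconazole-treated group.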"}, "Candida albicans [6]": {"tested_on": "Candida albicans", "experiment": "In vivo antifungal activity against murine candidosis model after peroral administration with 0.5 mg/kg at various time intervals. (percent protection for 100% mortality with untreated group)", "type": "functional", "details": "route oral", "outline": "as §2"}, "Mus musculus [7]": {"tested_on": "Mus musculus", "experiment": "In vivo antifungal activity against murine candidosis model after peroral administration with 1 mg/kg for 5 days.(percent protection for 100% mortality with fluconazole-treated group.)", "type": "functional", "details": "route oral", "outline": "as §3"}, "Candida albicans [8]": {"tested_on": "Candida albicans", "experiment": "In vivo antifungal activity against murine candidosis model after peroral administration with 0.5 mg/kg at various time intervals. (percent protection for 100% mortality with fluconazole-treated group.)", "type": "functional", "details": "route oral", "outline": "as §2"}, "Candida albicans [9]": {"tested_on": "Candida albicans", "experiment": "In vivo antifungal activity against murine candidosis model after peroral administration with 1 mg/kg at various time intervals. (percent protection for 100% mortality with untreated group)", "type": "functional", "details": "route oral", "outline": "as §2"}, "Mus musculus [10]": {"tested_on": "Mus musculus", "experiment": "In vivo antifungal activity against murine candidosis model after peroral administration with 0.5 mg/kg for 5 days.(percent protection for 100% mortality with untreated group)", "type": "functional", "details": "route oral", "outline": "as §3"}, "Candida albicans [11]": {"tested_on": "Candida albicans", "experiment": "In vivo antifungal activity against murine candidosis model after peroral administration with 1 mg/kg at various time intervals. (percent protection for 100% mortality with fluconazole-treated group.)", "type": "functional", "details": "route oral", "outline": "as §2"}, "Mus musculus [12]": {"tested_on": "Mus musculus", "experiment": "In vivo antifungal activity against murine candidosis model after peroral administration with 0.5 mg/kg for 5 days.(percent protection for 100% mortality with fluconazole-treated group.)", "type": "functional", "details": "route oral", "outline": "as §3"}}, "data": [{"smiles": "Cc1cc2nnc(C(=O)N[C@H](C)[C@](O)(Cn3cncn3)c3ccc(F)cc3F)c(C)n2n1", "values": [{"measurement": "MIC", "setting": "[1]", "result": "> 80", "unit": "mg/L"}, {"measurement": "MIC", "setting": "[2]", "result": 10, "unit": "mg/L"}, {"measurement": "Protection", "setting": "Mus musculus [3]", "result": 0, "unit": "%"}, {"measurement": "Protection", "setting": "Mus musculus [4]", "result": 0, "unit": "%"}]}, {"smiles": "CS(=O)(=O)O.Cc1nc(-c2ccc(C#N)cc2)sc1C(=O)N[C@H](C)[C@](O)(Cn1cncn1)c1ccc(F)cc1F", "values": [{"measurement": "MIC", "setting": "[1]", "result": 4, "unit": "mg/L"}, {"measurement": "Protection", "setting": "[5]", "result": 100, "unit": "%"}, {"measurement": "MIC", "setting": "[2]", "result": 1.2, "unit": "mg/L"}, {"measurement": "Protection", "setting": "Candida albicans [6]", "result": 100, "unit": "%"}, {"measurement": "Protection", "setting": "Mus musculus [7]", "result": 10, "unit": "%"}, {"measurement": "Protection", "setting": "Candida albicans [8]", "result": 100, "unit": "%"}]}, {"smiles": "C[C@@H](NC(=O)c1ccc(-c2cccnc2)s1)[C@](O)(Cn1cncn1)c1ccc(F)cc1F", "values": [{"measurement": "MIC", "setting": "[1]", "result": "> 80", "unit": "mg/L"}, {"measurement": "MIC", "setting": "[2]", "result": 1.6, "unit": "mg/L"}, {"measurement": "Protection", "setting": "Mus musculus [3]", "result": 0, "unit": "%"}, {"measurement": "Protection", "setting": "Mus musculus [4]", "result": 60, "unit": "%"}]}, {"smiles": "Cc1nn(C)c2ncc(C(=O)N[C@H](C)[C@](O)(Cn3cncn3)c3ccc(F)cc3F)c(Cl)c12", "values": [{"measurement": "MIC", "setting": "[1]", "result": "> 80", "unit": "mg/L"}, {"measurement": "MIC", "setting": "[2]", "result": 19, "unit": "mg/L"}, {"measurement": "Protection", "setting": "Mus musculus [3]", "result": 0, "unit": "%"}, {"measurement": "Protection", "setting": "Mus musculus [4]", "result": 0, "unit": "%"}]}, {"smiles": "C[C@@H](c1nc(-c2ccc(C#N)cc2)cs1)[C@](O)(Cn1cncn1)c1ccc(F)cc1F", "note": "[RAVUCONAZOLE]", "values": [{"measurement": "MIC", "setting": "[1]", "result": 0.8, "unit": "mg/L"}, {"measurement": "Protection", "setting": "[5]", "result": 20, "unit": "%"}, {"measurement": "MIC", "setting": "[2]", "result": 0.3, "unit": "mg/L"}, {"measurement": "Protection", "setting": "Candida albicans [6]", "result": 50, "unit": "%"}, {"measurement": "Protection", "setting": "Mus musculus [7]", "result": 0, "unit": "%"}, {"measurement": "Protection", "setting": "Candida albicans [8]", "result": 0, "unit": "%"}]}, {"smiles": "C[C@@H](n1cnc2cc(-c3ccc(C#N)cc3)sc2c1=O)[C@](O)(Cn1cncn1)c1ccc(F)cc1F", "values": [{"measurement": "MIC", "setting": "[1]", "result": 13, "unit": "mg/L"}, {"measurement": "Protection", "setting": "Candida albicans [9]", "result": 100, "unit": "%"}, {"measurement": "MIC", "setting": "[2]", "result": 0.3, "unit": "mg/L"}, {"measurement": "Protection", "setting": "Mus musculus [10]", "result": 100, "unit": "%"}, {"measurement": "Protection", "setting": "Candida albicans [11]", "result": 100, "unit": "%"}, {"measurement": "Protection", "setting": "Mus musculus [12]", "result": 40, "unit": "%"}]}, {"smiles": "C[C@H]([C@](O)(Cn1cncn1)c1ccc(F)cc1F)S(C)(=O)=O", "note": "[GENACONAZOLE]", "values": [{"measurement": "MIC", "setting": "[1]", "result": 25, "unit": "mg/L"}, {"measurement": "Protection", "setting": "[5]", "result": 100, "unit": "%"}, {"measurement": "MIC", "setting": "[2]", "result": 8.7, "unit": "mg/L"}, {"measurement": "Protection", "setting": "Candida albicans [6]", "result": 100, "unit": "%"}, {"measurement": "Protection", "setting": "Mus musculus [7]", "result": 20, "unit": "%"}, {"measurement": "Protection", "setting": "Candida albicans [8]", "result": 100, "unit": "%"}]}, {"smiles": "C[C@@H](n1cnc2cc(-c3ccc(Cl)cc3)sc2c1=O)[C@](O)(Cn1cncn1)c1ccc(F)cc1F", "values": [{"measurement": "MIC", "setting": "[1]", "result": 2.2, "unit": "mg/L"}, {"measurement": "Protection", "setting": "Candida albicans [9]", "result": 100, "unit": "%"}, {"measurement": "Protection", "setting": "[5]", "result": 100, "unit": "%"}, {"measurement": "MIC", "setting": "[2]", "result": 0.2, "unit": "mg/L"}, {"measurement": "Protection", "setting": "Candida albicans [11]", "result": 100, "unit": "%"}, {"measurement": "Protection", "setting": "Mus musculus [7]", "result": 100, "unit": "%"}]}, {"smiles": "C[C@@H](c1ncncc1F)[C@](O)(Cn1cncn1)c1ccc(F)cc1F", "note": "[VORICONAZOLE]", "values": [{"measurement": "MIC", "setting": "[1]", "result": 0.5, "unit": "mg/L"}, {"measurement": "Protection", "setting": "[5]", "result": 20, "unit": "%"}, {"measurement": "MIC", "setting": "[2]", "result": 0.6, "unit": "mg/L"}, {"measurement": "Protection", "setting": "Candida albicans [6]", "result": 0, "unit": "%"}, {"measurement": "Protection", "setting": "Mus musculus [7]", "result": 0, "unit": "%"}, {"measurement": "Protection", "setting": "Candida albicans [8]", "result": 0, "unit": "%"}]}]}
